Source: PubChem (several laboratories)
Sampled rows, rich in hits. Any-hit rate of the full collection: about 3%.
MEKK2 WT-MEK5: raises or lowers MEK5 binding to wildtype human MEKK2 PB1 domain. Q9Y2U5. bead flow cytometry, Alexa488-MEK5 binding to MEKK2 WT; actives lie on both sides. binding response (% of control), % at 10 µM. 290,000 compounds, 1.1% hits; in the data active = binding response below about 67% or above about 130%
UCH37 inh: blocks the human deubiquitinase UCH37; Q9Y5K5; purified proteasome/UCH37, Ub-AMC cleavage fluorescence; inhibition, % (test concentration not listed); 330,000 compounds, 0.33% hits; AID 588478;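 active = mean inhibition over replicate wells above about 20%, limit read from the data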;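 note: 0% = compound-free wells with enzyme and 100% = wells lacking proteasome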
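Material: human UCH37 enzyme supplied as purified proteasome complex. Measure: % inhibition of Ub-AMC cleavage fluorescence. Medium: pH 7.4 Tris-HCl (50 mM) with ovalbumin, ATP-MgCl2, DTT. Times: 30 min preincubation with enzyme, 25 min cleavage at room temperature. Detection: AMC fluorescence intensity at 355/460 nm.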
MEKK3 PB1 HTS: modulators (inhibitors or enhancers) of MEK5 binding to human MEKK3 PB1 domain. bead-based flow cytometry, Alexa488-MEK5 binding to MEKK3; actives lie on both sides; 0 = blocked by unlabeled MEK5, 100 = vehicle. binding response (% of control), % at 10 µM. 290,000 compounds, 1.4% hits. AID 1529;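 active = binding response more than 3 SD above or below the average of its plate-row segment, actives on both sides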;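 note: Alexa488 bead fluorescence after subtracting the streptavidin-only scavenger bead signal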
MEKK2mut PB1 HTS: signal of MEK5 binding to mutant human MEKK2 PB1 domain; bead flow cytometry, Alexa488-MEK5 binding to MEKK2 mutant; percent response, % at 10 µM; 290,000 compounds, 0.35% hits; in the data active = percent response above about 24%, passing the limit was not always enough
UBC13 polyUb: human UBC13 polyubiquitination inhibition; UBC13 polyubiquitin chain formation, TR-FRET; 330,000 compounds, 0.47% hits; AID 485273; inhibition, % at 20 µM; in the data active = inhibition above about 45%, passing the limit was not always enough
Apaf1 inhib: inhibitors of human Apaf-1 apoptosome; 330,000 compounds, 0.71% hits; inhibition, % at 20 µM; AID 489030; reconstituted apoptosome caspase-3 activity, DEVD-Rh110 fluorescence; active = inhibition of at least 40% at 20 µM;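 note: plate controls were DMSO wells for no effect and DEVD-CHO caspase inhibitor wells for full effect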
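System – cell-free apoptosome with Apaf-1, procaspase-3 and caspase-9 · Buffer or medium – pH 7.5 Hepes buffer with CHAPS, BSA, DTT · Also added – cytochrome c with DEVD-Rh110 · Times – 30 min compound preincubation, 50 min activation, room temperature · Technique – Rh110 fluorescence intensity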
MEKK2wt confirm: raises or lowers MEK5 binding to wildtype human MEKK2, retest. shares compounds with MEKK3 PB1 HTS. binding response (% of control), % at 10 µM. bead flow cytometry, Alexa488-MEK5 binding to MEKK2 WT; actives lie on both sides. 5,900 compounds, 2.4% hits; in the data active = binding response below about 16% or above about 210%; inactive = in between
MEKK2mut-MEK5: signal of MEK5 binding to mutant human MEKK2, retest | shares compounds with MEKK3 PB1 HTS | bead flow cytometry, Alexa488-MEK5 binding to MEKK2 mutant | 5,900 compounds, 2% hits | percent response, % at 10 µM; in the data active = percent response mostly above about 71%, no sharp cut-off; inactive = mostly below about 38%;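 note: higher means compound restores mutant binding toward wildtype level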
MEKK3-MEK5 inh: confirmation of inhibitors of MEK5 binding to human MEKK3. shares compounds with MEKK3 PB1 HTS. bead flow cytometry, Alexa488-MEK5 binding to MEKK3; active compounds read low. binding response (% of control), % at 10 µM. 5,900 compounds, 1.8% hits;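 active = binding response below 72% of control, or above a set upper limit, though filed actives all read lower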;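 note: 100% = DMSO only wells and 0% = binding blocked by excess unlabeled MEK5; lower values mean stronger disruption of MEK5 binding to MEKK3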
An asterisk follows results filed as active; ? = inconclusive; · = not tested or not shown; [ ] = remark or other dose.

SMILES | MEKK2 WT-MEK5 | UCH37 inh | MEKK3 PB1 HTS | MEKK2mut PB1 HTS | UBC13 polyUb | Apaf1 inhib | MEKK2wt confirm | MEKK2mut-MEK5 | MEKK3-MEK5 inh
CCCCN(C)CC(O)Cn1cc(/C=C/C(=O)c2ccc(C)cc2)c2ccccc21 (stereo not given) | 186* | · | 107 | 54* | 26 | 36 | 189 | 55 | 107
O=C(Nc1cccc(Cl)c1)N1CCN(C/C=C/c2ccccc2)CC1 | 139* | 4 | 107 | 16 | 11 | -1 | 113 | 8 | 101
COc1cc(C(=O)NNC(=O)CCOc2ccccc2C)cc(OC)c1OC | · | 2 | · | · | -2 | -9 | · | · | ·
COc1cc(CCC(=O)OCC(=O)Nc2ncc(Cl)cc2Cl)cc(OC)c1OC | 93 | 1 | 98 | 14 | 1 | 0 | · | · | ·
Cc1ccc(C(=O)N[C@@H](C)CN2C3=NC[C@H](C(C)C)N3C[C@H]2Cc2ccc(O)cc2)cc1Br | 128 | 3 | 105 | 21 | 42 | 15 | · | · | ·
C#CCOCCOCCOCCNc1nc(N2CCOCC2)nc(N2CCN(C(=O)CCCCCCCCCCNC(=O)Cn3cc(CCCCCN)nn3)CC2)n1 | · | 0 | · | · | 28 | 26 | · | · | ·
CN(CC(O)Cn1c2ccccc2c2ccccc21)S(C)(=O)=O (stereo not given) | 104 | 0 | 103 | 6 | -1 | 7 | · | · | ·
COC(=O)C1=C(C)NC(=O)NC1c1ccc(-c2ccc(Cl)cc2)o1 (stereo not given) | 4.0*[inhibitor] | · | 94 | -1 | 0 | 2 | 108 | 6 | 108
CCN1CCN(C(c2nnnn2Cc2ccc3c(c2)OCO3)C(C)C)CC1 (stereo not given) | 94 | 3 | 80 | 3 | 0 | 1 | · | · | ·
CC[C@]12c3[nH]c4ccccc4c3CCN1C(=O)C(CC(=O)NC/C=C(\C)CCC=C(C)C)C[C@@H]2C(=O)N1CCN(C(=O)c2ccco2)CC1 (stereo not given in full) | · | -1 | · | · | 23 | 22 | · | · | ·
CCOc1cccc(C(=O)Nc2ccc3c(c2)OCCO3)c1 | 38*[inhibitor] | 4 | 26*[inhibitor] | -21 | -6 | 8 | 102 | 2 | 104
CC(C)(C)OC(=O)N1CCC(CC2CC(c3cccc(Br)c3)=NO2)(C(=O)NCC2CCCCC2)CC1 (stereo not given) | 108 | 4 | 108 | 1 | -10 | 21 | · | · | ·
CN(c1ccccc1)S(=O)(=O)c1cccc(NC(=O)Nc2ccc(Cl)cc2C#N)c1 | 95 | -19 | 94 | -2 | 14 | 6 | · | · | ·
O=C(c1ccccc1)c1c2c(cc3sc4ccccc4[n+]13)-c1cccc3cccc-2c13 | 60*[inhibitor] | 4 | 91 | -3 | · | · | 91 | -2 | 93
COc1ccc(CCNC(=O)c2c(O)c3cccc4c3n(c2=O)CC4)cc1 | 112 | -4 | 112 | 6 | 8 | 18 | · | · | ·
N#CC(C#N)=C1NC(N)=C(C#N)C(c2ccccc2)=C1C#N | 100 | · | 98 | -3 | ? | 5 | · | · | ·
COc1nccnc1NS(=O)(=O)c1ccc(NC(=S)NC(=O)c2ccc(F)c(F)c2)cc1 | 106 | 5 | 154* | 1 | ? | 4 | 98 | 1 | 97
O=C(CN1CCOCC1)Nc1ncc(Cc2cccc(Cl)c2)s1 | 109 | -1 | 152* | 0 | -11 | -1 | 105 | 3 | 106
CC(C)c1ccc2[nH]c(O)c(N=NC(=O)c3cccc(S(=O)(=O)Nc4ccccc4Cl)c3)c2c1 | 101 | · | 105 | -1 | -28 | 16 | · | · | ·
COC(=O)c1ccc(/C=N/NC(=O)c2ccccc2Cl)cc1 | 85 | · | 95 | -4 | -6 | 9 | · | · | ·
CCCC(=O)N1CCN(c2ccc(NC(=O)c3sc4ccccc4c3Cl)cc2)CC1 | 98 | 5 | 96 | 0 | -3 | 9 | · | · | ·
Cc1ccc(CNC(=O)COC(=O)c2ccc(Br)o2)cc1 | · | 3 | · | · | 5 | 10 | · | · | ·
CCOc1cc(CNCCCN2CCOCC2)cc(Br)c1OCc1ccccc1Cl | 199* | 11 | 114 | 78* | 39 | 12 | 173 | 33 | 105
Cc1ccc(S(=O)(=O)N2CCCN(S(=O)(=O)c3ccc(C)cc3)CC2)cc1 | 48 | 3 | 36*[inhibitor] | -20 | 0 | 28 | 102 | 2 | 101
C=CCNC(=O)COc1cc(C)cc(C)c1C | 95 | -1 | 98 | -2 | 12 | -13 | · | · | ·
SMILES | MEKK2 WT-MEK5 | UCH37 inh | MEKK3 PB1 HTS | MEKK2mut PB1 HTS | UBC13 polyUb | Apaf1 inhib | MEKK2wt confirm | MEKK2mut-MEK5 | MEKK3-MEK5 inh
COCc1nnc(NS(=O)(=O)c2ccc(F)cc2)s1 | 99 | -2 | 101 | 13 | 3 | -4 | · | · | ·
C=CCc1ccccc1OCC(=O)O | 53 | 3 | 45*[inhibitor] | -11 | 15 | -21 | 96 | 0 | 99
CCN(CC(=O)Nc1c(F)cccc1F)C(=O)/C=C/c1c(C)nn(-c2ccc(F)cc2)c1C | · | 1 | · | · | 0 | 1 | · | · | ·
CCn1c(SCC(=O)N2CCCC2)nc2ccccc2c1=O | 52*[inhibitor] | -1 | 74*[inhibitor] | 5 | 14 | -12 | 105 | 7 | 109
O=C(COc1ccccc1)NC(NC(=S)Nc1ccccc1C(=O)O)C(Cl)(Cl)Cl (stereo not given) | 106 | 0 | 104 | 4 | -9 | 4 | · | · | ·
COc1cc(/C=C/c2ccc3cccc(O)c3n2)c(Br)cc1O | 104 | · | 108 | 4 | -10 | 7 | · | · | ·
COc1ccc(S(=O)(=O)N2CCC(C(=O)NCc3cccnc3)CC2)cc1C | 84 | 1 | 93 | -11 | -4 | 5 | · | · | ·
Cc1nnc(NC(=O)c2ccc(S(=O)(=O)N(C)c3ccccc3)cc2)s1 | · | 5 | · | · | -2 | -6 | · | · | ·
O=C(COC(=O)c1cnc(Cl)c(Cl)c1)Nc1ccc(S(=O)(=O)N2CCCC2)cc1 | 100 | 2 | 100 | 0 | 9 | 10 | · | · | ·
CCCCCCCCCCn1ccc(=N)cc1 | 148* | 4 | 125 | 30 | 19 | -3 | 126 | 21 | 108
O=S(=O)(Nc1ccc(S(=O)(=O)N2CCCC2)cc1)c1ccc(F)cc1 | 99 | 1 | 100 | 2 | -4 | 7 | · | · | ·
O=C(Nc1ccccc1C(=O)N1CCOCC1)C1CCCO1 (stereo not given) | -1.0*[inhibitor] | -2 | 1.0*[inhibitor] | -26 | 10 | -16 | 111 | 8 | 113
Cc1ccc(S(=O)(=O)CCC(=O)Nc2cc(Cl)ccc2-n2cncn2)cc1 | · | 1 | · | · | -1 | 5 | · | · | ·
